Experimental data collected from several papers.
Compare with care: the assays were run in different laboratories.
Effect on: enzyme activity
RET: Proto-oncogene tyrosine-protein kinase receptor Ret (RET, Homo sapiens, UniProt P07949)

`CCOc1ccccc1NC(=O)Nc1cc(OC)c2nc(NC(=O)c3ccccc3)sc2c1` gave a remaining activity of 118% (RET; inhibitor; radiometric; 0.1 µM).
For `CCN(CC)CCNC(=O)c1c(C)[nH]c(/C=C2\C(=O)Nc3ccc(F)cc32)c1C`, the remaining activity was 22% (RET; inhibitor; 0.1 µM).
For `CCN(CC)c1ccc(C2=NNC(=O)CC2C)cc1[N+](=O)[O-]` (stereo not shown), the remaining activity was 102% (RET; inhibitor; 10 µM).
For `COC(=O)c1cccc(NC(=O)Nc2cc(C)c3nc(NC(=O)c4ccccc4)sc3c2)c1`, the remaining activity was 103% (RET; inhibitor; radiometric; 10 µM).
The remaining activity of `CCCOc1ccc(OC)c(F)c1C(=O)c1ccc(C(=O)N[C@@H]2CNC[C@H]2NC(=O)c2ccc3[nH]ncc3c2)cc1` is reported as 100% (RET; inhibitor; 50 nM).
With `Cc1ccc(C(=O)Nc2ccc(CN3CCN(C)CC3)c(C(F)(F)F)c2)cc1C#Cc1cnc2cccnn12` the remaining activity was 1.3% (RET; 23.5 nM).
`Cc1[nH]c(/C=C2\C(=O)Nc3ccc(F)cc32)c(C)c1C(=O)N[C@H]1CCN(C(=O)N(C)C)C1` has a remaining activity of 11% (RET; inhibitor; 1 µM).
`Cc1sc(C(=O)NC2COC2)cc1-n1cc(NC(=O)Nc2c(F)cccc2Cl)cn1` has a remaining activity of 113% (RET; inhibitor; 10 µM).
With `COc1cccc(NC(=O)Nc2c(-c3ccc(Cl)cc3)nn(-c3ccc(F)cc3)c2N)c1` the remaining activity was 110% (RET; inhibitor; radiometric; 0.1 µM).
For `O=C(Nc1cnn(-c2csc(C(=O)NC3COC3)c2)c1)Nc1c(F)cccc1Cl`, the remaining activity was 98.1% (RET; inhibitor; 5 µM).
The remaining activity of `CC(C)(C)c1nc(-c2cccc(NS(=O)(=O)c3c(F)cccc3F)c2F)c(-c2ccnc(N)n2)s1` is reported as 81% (RET; inhibitor; radiometric; 1 µM).
`COc1cc(NC(=O)Nc2ccccc2Br)cc2sc(NC(=O)c3ccccc3)nc12` gave a remaining activity of 106% (RET; inhibitor; radiometric; 0.1 µM).
`Cc1cnc(NC2CCOCC2)nc1-n1cnc(C(=O)NC(CN)c2cc(F)cc(Cl)c2)c1` (stereo not shown) gave a remaining activity of 93% (Proto-oncogene tyrosine-protein kinase receptor Ret (RET, Homo sapiens, UniProt P07949, V804L); inhibitor; radiometric; 1 µM).
